Drawing on ChEMBL document CHEMBL3414450, “Synthetic phenylethanoid glycoside derivatives as potent neuroprotective agents” (Eur J Med Chem, 2015), this text covers Activity for nine compounds.

For series [1], the system named is PC-12. Nature of the series: Neuroprotective activity in rat PC12 cells assessed as decrease in 6-OHDA-induced cell death at 6.25 to 100 uM incubated for 6 hrs prior to 6-OHDA challenge measured after 24 hrs by MTT assay. Format: functional, cell-based. The method in brief:
(§1)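 PC12 cells seeded at 1×10^5/well for 24 h, pretreated 6 h with compound (6.25–100 μM; DMSO stock diluted in PBS), then exposed to 100 μM 6-OHDA for 24 h at 37 °C. Viability read by MTT (5 mg/mL, 4 h), DMSO, absorbance 570 nm. Expressed as % of the PBS-treated control, mean ± SD, n = 3.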
(In general: Formazan colour is commonly taken as a measure of viable cells.)

For series [2], the system named is PC-12. Nature of the series: Neuroprotective activity in rat PC12 cells assessed as decrease in H2O2-induced cell death at 100 uM incubated for 6 hrs prior to H2O2 challenge measured after 1 hr by MTT assay. Format: functional, cell-based. An outline of the steps:
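PC12 cells seeded at 1×10^5/well for 24 h. Pretreated 6 h with compound (100 μM; DMSO stock diluted in PBS), then challenged with 300 μM H2O2 for 1 h at 37 °C. MTT at 5 mg/mL for 4 h, DMSO solubilisation, A570. Survival is given as % of the PBS-treated control, mean ± SD, n = 3. Vitamin C was the positive control.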

A short description of series [3]: Cytotoxicity against rat PC12 cells assessed as cell viability at 100 uM incubated for 6 hrs prior to PBS treatment measured after 1 hr by MTT assay. Format: cell-based. The following applies: pc-12, 1 h.
In series [4] the test system is PC-12. Kind of series: Neuroprotective activity in rat PC12 cells assessed as decrease in 6-OHDA-induced early and late apoptosis at 6.25 to 25 uM incubated for 6 hrs prior to 6-OHDA challenge measured after 24 hrs by annexin V/propidium iodide staining-based fluorescence microscopic analysis. Format: functional, cell-based. An outline of the steps: (§2)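 PC12 cells on coverslips (1×10^5/well) pretreated 6 h with compound, then given 100 μM 6-OHDA for 24 h at 37 °C. After two PBS washes, stained with Annexin V-FITC/PI, each diluted 1:100 in binding buffer and mixed 1:1. Imaged by fluorescence microscopy (ex 488; em 515–545 and 575–635 nm). Apoptotic and necrotic cells counted in five fields, three separate groups. Edaravone was the positive control.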

Series [5] relates to PC-12. Nature of the series: Neuroprotective activity in rat PC12 cells assessed as decrease in 6-OHDA-induced cell death incubated for 6 hrs prior to 6-OHDA challenge measured after 24 hrs by MTT assay. Format: functional, cell-based. The method in brief: as §1
For series [6], the system named is PC-12. Nature of the series: Neuroprotective activity in rat PC12 cells assessed as decrease in 6-OHDA-induced intracellular ROS level incubated for 6 hrs prior to 6-OHDA challenge measured after 24 hrs by DCFH-DA dye-based spectrofluor analysis. Format: functional, cell-based. The method in brief: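 PC12 cells (1×10^5/well) pretreated 6 h with compound at several concentrations one day after seeding, then given 100 μM 6-OHDA for 24 h at 37 °C. Loaded with DCFH-DA (1:1000 in DMEM) for 30 min at 37 °C, 5% CO2, then washed three times with PBS. DCF fluorescence read at 488/525 nm in five fields per well. Untreated cells are set to 100%, mean ± SD, n = 3. Edaravone was the positive control.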

The test system of series [7] is PC-12. Kind of series: Neuroprotective activity in rat PC12 cells assessed as decrease in 6-OHDA-induced early and late apoptosis at 6.25 to 50 uM incubated for 6 hrs prior to 6-OHDA challenge measured after 24 hrs by annexin V/propidium iodide staining-based fluorescence microscopic analysis. Format: functional, cell-based. The method in brief:
as §2

Series [8] deals with PC-12. Kind of series: Neuroprotective activity in rat PC12 cells assessed as decrease in 6-OHDA-induced early and late apoptosis at 1.56 to 6.25 uM incubated for 6 hrs prior to 6-OHDA challenge measured after 24 hrs by annexin V/propidium iodide staining-based fluorescence microscopic analysis. Format: functional, cell-based. An outline of the steps: as §2
For series [9], the system named is PC-12. Nature of the series: Neuroprotective activity in rat PC12 cells assessed as decrease in 6-OHDA-induced apoptosis at 200 uM incubated for 6 hrs prior to 6-OHDA challenge measured after 24 hrs by annexin V/propidium iodide staining-based fluorescence microscopic analysis. Format: functional, cell-based. An outline of the steps:
as §2

The structures appear in SMILES notation. Calls of active or inactive are those of the source. No cut-off for these calls is given here.

`OC[C@H]1O[C@@H](OCCc2ccc(O)c(O)c2)[C@H](O)[C@@H](O)[C@@H]1O`: the outcome in the series on PC-12 [1] and in the series on PC-12 [2] was Active.

As for `COC(=O)[C@]1(OC)C[C@H](O)[C@@H](NC(=O)/C=C/c2ccc(O)c(O)c2)[C@H]([C@H](O)[C@H](O)CO)O1`, the Activity result in [3] was “Non-toxic”; in the series with PC-12 [5], “Dose-dependent effect”; in the series on PC-12 [6], “Dose-dependent effect”. The result with PC-12 [2] and in the series with PC-12 [4] was Active.

Turning to `O=C(Cc1ccc(O)c(O)c1)O[C@H]1[C@H](O)[C@@H](O)[C@H](OCCc2ccc(O)c(O)c2)O[C@@H]1CO`, the Activity result is “Non-toxic” in series [3], “Dose-dependent effect” in the series with PC-12 [5] and “Dose-dependent effect” with PC-12 [6]. For the same compound, the outcome in the series on PC-12 [2] and in the series with PC-12 [7] was Active.

In the case of `COc1ccc(/C=C/C(=O)O[C@H]2[C@H](O)[C@@H](O)[C@H](OCCc3ccc(O)c(O)c3)O[C@@H]2CO)cc1OC`, the result with PC-12 [2] was inactive.

Take `O=C(/C=C/c1ccc(F)c(F)c1)O[C@H]1[C@H](O)[C@@H](O)[C@H](OCCc2ccc(O)c(O)c2)O[C@@H]1CO`: the outcome in the series on PC-12 [1] and in the series with PC-12 [2] was Active.

For the compound `O=C(/C=C/c1ccc(O)c(O)c1)O[C@H]1[C@H](O)[C@@H](O)[C@H](OCCc2ccc(O)c(O)c2)O[C@@H]1CO`, the result in the series with PC-12 [1] and in the series on PC-12 [2] was Active.

As to `O=C(/C=C/c1ccc(O)c(O)c1)OCCc1ccc(O)c(O)c1`, the Activity result in series [3] was “Non-toxic”; in the series on PC-12 [5], “Dose-dependent effect”; with PC-12 [6], “Dose-dependent effect”. The result with PC-12 [2] and in the series with PC-12 [8] was Active.

As for `O=C(/C=C/c1ccc(Cl)cc1)O[C@H]1[C@H](O)[C@@H](O)[C@H](OCCc2ccc(O)c(O)c2)O[C@@H]1CO`, the outcome with PC-12 [1] and with PC-12 [2] was Active.

In the case of `CC1=NN(c2ccccc2)C(=O)C1`, the outcome in the series with PC-12 [9] was inactive.
